What was measured:
Format in all cases: functional
MCF7 = test: Cytotoxicity against human MCF7 cells after 48 hrs by SRB assay; conditions: MCF7, 48 h
Outline: (§1)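 NCI 60-cell-line panel of human tumour lines from nine cancer types. Continuous 48 h exposure at five 10-fold dilutions from 10^-4 to 10^-8 M, with 5-FU as positive control. SRB protein stain read spectrophotometrically at time zero, untreated control and each concentration. GI50, TGI and LC50 were derived from the [(Ti−Tz)/(C−Tz)]×100 growth relations, and out-of-range values are given as > or < the tested limits.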

SK-OV-3 = test: Growth inhibition of human SKOV3 cells assessed as cell growth at 10^-8 M after 48 hrs by SRB assay; conditions: SK-OV-3, 48 h, read-out: Activity
NCI-H226 = test: Growth inhibition of human NCI-H226 cells assessed as cell growth at 10^-7 M after 48 hrs by SRB assay; conditions: NCI-H226, 48 h, read-out: Activity
K562 = test: Growth inhibition of human K562 cells assessed as cell growth at 10^-6 M after 48 hrs by SRB assay; conditions: K562, 48 h, read-out: Activity
HOP-62 [1] = test: Growth inhibition of human HOP62 cells assessed as cell growth at 10^-4 M after 48 hrs by SRB assay; conditions: HOP-62, 48 h, read-out: Activity
[2] = Growth inhibition of human RXF393 cells assessed as cell growth at 10^-8 M after 48 hrs by SRB assay; conditions: RXF 393, 48 h, read-out: Activity
[3] = Growth inhibition of human LOXIMVI cells assessed as cell growth at 10^-7 M after 48 hrs by SRB assay; conditions: LOX IMVI, read-out: Activity
[4] = Growth inhibition of human OVCAR8 cells assessed as cell growth at 10^-5 M after 48 hrs by SRB assay; conditions: OVCAR-8, 48 h, read-out: Activity
COLO 205 = test: Growth inhibition of human COLO205 cells assessed as cell growth at 10^-7 M after 48 hrs by SRB assay; conditions: COLO 205, 48 h, read-out: Activity
Outline: (§2)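 Five-dose NCI panel protocol. Each dose (10^-4 to 10^-8 M, 10-fold steps) was given as 48 h continuous exposure, and protein was measured by SRB staining. Percentage growth at each level is [(Ti−Tz)/(C−Tz)]×100, where Tz is time-zero absorbance and C is untreated control.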

NCI-H322M = test: Growth inhibition of human NCI-H322M cells assessed as cell growth at 10^-4 M after 48 hrs by SRB assay; conditions: read-out: Activity
CAKI-1 = test: Growth inhibition of human CAKI-1 cells assessed as cell growth at 10^-4 M after 48 hrs by SRB assay; conditions: CAKI-1, 48 h, read-out: Activity; outline: as §2
MDA-MB-231 = test: Growth inhibition of human MDA-MB-231 cells assessed as cell growth at 10^-5 M after 48 hrs by SRB assay; conditions: MDA-MB-231, 48 h, read-out: Activity
[5] = Growth inhibition of human OVCAR4 cells assessed as cell growth at 10^-5 M after 48 hrs by SRB assay; conditions: OVCAR-4, 48 h, read-out: Activity
HOP-92 = test: Cytotoxicity against human HOP92 cells after 48 hrs by SRB assay; conditions: HOP-92, 48 h; outline: as §1
[6] = Growth inhibition of human HOP92 cells assessed as cell growth at 10^-5 M after 48 hrs by SRB assay; conditions: HOP-92, 48 h, read-out: Activity
SNB-19 = test: Cytotoxicity against human SNB19 cells after 48 hrs by SRB assay; conditions: SNB-19, 48 h; outline: as §1
[7] = Cytotoxicity against human UACC257 cells after 48 hrs by SRB assay; conditions: UACC-257, 48 h
Outline: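 NCI 60-cell-line panel, 48 h continuous exposure to five 10-fold dilutions from 10^-4 to 10^-8 M. SRB protein staining was read spectrophotometrically, with time-zero, untreated-control and treated absorbances. GI50, TGI and LC50 were derived from the percentage-growth formulas. Values outside the tested range are expressed as more or less than the maximum or minimum concentration.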

Malme-3M = test: Growth inhibition of human MALME-3M cells assessed as cell growth at 10^-8 M after 48 hrs by SRB assay; conditions: read-out: Activity
PC-3 = test: Cytotoxicity against human PC3 cells after 48 hrs by SRB assay; conditions: PC-3, 48 h; outline: as §1
SW-620 = test: Growth inhibition of human SW620 cells assessed as cell growth at 10^-8 M after 48 hrs by SRB assay; conditions: SW-620, 48 h, read-out: Activity
[8] = Growth inhibition of human OVCAR3 cells assessed as cell growth at 10^-6 M after 48 hrs by SRB assay; conditions: OVCAR-3, 48 h, read-out: Activity
[9] = Cytotoxicity against human OVCAR4 cells after 48 hrs by SRB assay; conditions: OVCAR-4, 48 h; outline: as §1
[10] = Growth inhibition of human UACC62 cells assessed as cell growth at 10^-4 M after 48 hrs by SRB assay; conditions: UACC-62, 48 h, read-out: Activity
[11] = Growth inhibition of human OVCAR3 cells assessed as cell growth at 10^-7 M after 48 hrs by SRB assay; conditions: OVCAR-3, 48 h, read-out: Activity
[12] = Growth inhibition of human SF295 cells assessed as cell growth at 10^-7 M after 48 hrs by SRB assay; conditions: SF-295, 48 h, read-out: Activity
SF-268 = test: Growth inhibition of human SF268 cells assessed as cell growth at 10^-8 M after 48 hrs by SRB assay; conditions: SF-268, 48 h, read-out: Activity
HOP-62 [13] = test: Growth inhibition of human HOP62 cells assessed as cell growth at 10^-5 M after 48 hrs by SRB assay; conditions: HOP-62, 48 h, read-out: Activity
[14] = read-out: LC50 (the source's name)
[15] = read-out: pLC50 (the source's name) (converted)

Cc1ccc(-c2nc3ccc(Cl)cc3c(=O)n2/N=C/c2ccccc2)cc1
GI50 (MCF7; read-out: GI50): 26.9 µM
CC50 (MCF7; [14]): > 100 µM
TGI (MCF7; read-out: TGI): > 100 µM
GI50 (MCF7; read-out: pGI50 (converted)): 26.9 µM
CC50 (MCF7; [15]): > 100 µM
TGI (MCF7; read-out: pTGI): > 100 µM
growth at 0.01 µM (SK-OV-3): 98%
growth at 0.1 µM (NCI-H226): 82%
growth at 1 µM (K562): 92%
growth at 100 µM (HOP-62 [1]): -64%
growth at 0.01 µM [2]: 97%
growth at 0.1 µM [3]: 93%
growth at 10 µM [4]: 30%
growth at 0.1 µM (COLO 205): 116%
growth at 100 µM (NCI-H322M): 42%
growth at 100 µM (CAKI-1): 32%
growth at 10 µM (MDA-MB-231): 33%
growth at 10 µM [5]: 23%
GI50 (HOP-92; read-out: GI50): 6.74 µM
CC50 (HOP-92; [14]): > 100 µM
TGI (HOP-92; read-out: TGI): > 100 µM
GI50 (HOP-92; read-out: pGI50 (converted)): 6.76 µM
CC50 (HOP-92; [15]): > 100 µM
TGI (HOP-92; read-out: pTGI): > 100 µM
growth at 10 µM [6]: 43%
GI50 (SNB-19; read-out: GI50): 5 µM
CC50 (SNB-19; [14]): > 100 µM
TGI (SNB-19; read-out: TGI): > 100 µM
GI50 (SNB-19; read-out: pGI50 (converted)): 5.01 µM
CC50 (SNB-19; [15]): > 100 µM
TGI (SNB-19; read-out: pTGI): > 100 µM
GI50 ([7]; read-out: GI50): > 100 µM
CC50 [7, 14]: > 100 µM
TGI ([7]; read-out: TGI): > 100 µM
GI50 ([7]; read-out: pGI50 (converted)): > 100 µM
CC50 [7, 15]: > 100 µM
TGI ([7]; read-out: pTGI): > 100 µM
growth at 0.01 µM (Malme-3M): 92%
GI50 (PC-3; read-out: GI50): 83 µM
CC50 (PC-3; [14]): > 100 µM
TGI (PC-3; read-out: TGI): > 100 µM
GI50 (PC-3; read-out: pGI50 (converted)): 83.2 µM
CC50 (PC-3; [15]): > 100 µM
TGI (PC-3; read-out: pTGI): > 100 µM
growth at 0.01 µM (SW-620): 96%
growth at 1 µM [8]: 94%
GI50 ([9]; read-out: GI50): 4.54 µM
CC50 [9, 14]: > 100 µM
TGI ([9]; read-out: TGI): > 100 µM
GI50 ([9]; read-out: pGI50 (converted)): 4.57 µM
CC50 [9, 15]: > 100 µM
TGI ([9]; read-out: pTGI): > 100 µM
growth at 100 µM [10]: 32%
growth at 0.1 µM [11]: 96%
growth at 0.1 µM [12]: 80%
growth at 0.01 µM (SF-268): 91%
growth at 10 µM (HOP-62 [13]): 36%

From ChEMBL document CHEMBL3259728, “Design, synthesis and biological evaluation of some novel substituted quinazolines as antitumor agents” (2014)
